# Compound activity: PubChem, several laboratories
# UBC13 polyUb: UBC13 polyubiquitin chain formation inhibitors, primary screen, biochemical, TR-FRET, uHTS | inhibition, % at 20 µM | 330,000 tested, 0.47% active | AID 485273, 2010; in the data active = inhibition above about 45%, passing the limit was not always enough
# Target sequence (P61088 whole entry, looked up): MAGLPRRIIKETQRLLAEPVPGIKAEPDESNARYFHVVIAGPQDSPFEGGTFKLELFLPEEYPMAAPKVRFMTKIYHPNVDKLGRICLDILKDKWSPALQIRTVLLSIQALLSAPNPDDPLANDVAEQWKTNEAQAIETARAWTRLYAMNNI
# PP5 inh: PP5 phosphatase inhibitors, primary screen, biochemical, fluorescence; purified PP5c, OMFP substrate fluorescence; inhibition, % at 6.7 µM; 320,000 tested, 0.18% active; AID 1987, 2009;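 active = inhibition above the campaign's mean inhibition across all tested compounds plus 3 SD, cut at about 9.5% in these data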;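 note: 0% = DMSO only and 100% = 100 µM cantharidin control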
# CTSL1 counter: Fasciola hepatica cathepsin L1 inhibitors, primary screen, counter-screen for PFM18AAP inhibitor project, biochemical, QFRET, fluorogenic peptide substrate; recombinant F. hepatica cathepsin L1, Z-Leu-Arg-MCA fluorescence; inhibition, % at 5.96 µM; 300,000 tested, 0.49% active; AID 1906, 2009;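 active = inhibition above the mean of all tested compounds plus 3 SD, set per screening campaign, cut at about 17% in these data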;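 note: 0% = plate median of test compound wells and 100% = 1 µM Z-Phe-Ala-diazomethylketone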
# UCH37 inh: inhibitors of human UCH37 deubiquitinase, primary screen, biochemical, Ub-AMC cleavage, fluorescence | Ubiquitin carboxyl-terminal hydrolase isozyme L5 (Homo sapiens), Q9Y5K5 | purified proteasome/UCH37 | inhibition, % (no concentration beside the values) | 330,000 tested, 0.33% active | AID 588478, 2011;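 active = mean inhibition over replicate wells above about 20%, limit read from the data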;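 note: 0% = compound-free wells with enzyme and 100% = wells lacking proteasome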
#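 Schedule: 30 min plus 25 min, room temperature / Material: human UCH37 within purified proteasomes / Technique: AMC fluorescence intensity at 355/460 nm / Buffer or medium: pH 7.4 Tris-HCl (50 mM) with ovalbumin, ATP-MgCl2, DTT / Controls: wells without proteasome as full block, compound-free enzyme plus substrate as uninhibited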
# PP1 inh: PP1-alpha phosphatase inhibitors, primary screen, counter-screen for PP5 inhibitor project, biochemical, fluorescence, OMFP substrate, single point; AID 2235, 2010; Serine/threonine-protein phosphatase PP1-alpha catalytic subunit (Homo sapiens), P62136; inhibition, % at 6.7 µM; 320,000 tested, 0.9% active; purified PP1alpha;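 active = inhibition above the mean inhibition of all tested compounds plus 3 SD, computed separately for each screening campaign, cut at about 15% in these data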
# Target sequence (P62136 whole entry, looked up): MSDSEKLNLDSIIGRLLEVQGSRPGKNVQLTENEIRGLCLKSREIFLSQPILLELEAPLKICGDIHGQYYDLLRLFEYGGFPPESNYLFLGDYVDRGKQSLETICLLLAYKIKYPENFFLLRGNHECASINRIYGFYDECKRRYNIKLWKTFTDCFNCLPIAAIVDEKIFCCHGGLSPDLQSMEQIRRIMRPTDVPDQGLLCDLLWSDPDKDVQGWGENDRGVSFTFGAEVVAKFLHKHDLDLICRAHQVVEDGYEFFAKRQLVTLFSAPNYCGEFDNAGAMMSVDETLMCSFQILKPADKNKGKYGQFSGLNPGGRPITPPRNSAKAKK
# PREPL inh: PREPL enzyme inhibitors, primary screen, biochemical, fluorescence polarization | inhibition, % at 5.96 µM | recombinant PREPL, fluorescence polarization activity-based probe | 320,000 tested, 0.68% active | Prolyl endopeptidase-like (Homo sapiens), Q4J6C6; in the data active = inhibition above about 43%;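 note: 0% = enzyme with DMSO and 100% = wells lacking enzyme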
# The depositor's hits bear a star; · = not tested or not shown. In the library only some 2.3% were active in any assay of this set; here they are far more common.
SMILES,UBC13 polyUb,PP5 inh,CTSL1 counter,UCH37 inh,PP1 inh,PREPL inh
O=C(O)c1[nH]c2ccccc2c1C(c1ccccc1)c1c(C(=O)O)[nH]c2ccccc12,-20,3,0,6,6,-1
O=S(=O)(c1ccccc1)N1CCN(c2nc(-c3cccnc3)nc3ccccc23)CC1,-4,·,·,-1,·,·
Cc1cc(N2C(=O)C(=O)/C(=C(/O)c3ccc(F)cc3)C2c2cccc(Br)c2)no1 (stereo not given),-13,-1,4,11,16*,21
O=C1Cc2ccccc2C(=O)N1Cc1ccccc1,-14,5,1,26*,2,-1
Cc1cc2ncc(Cl)nc2cc1C,8,1,-2,-6,-6,7
COc1ccc(C(=O)c2no[n+]([O-])c2C(=O)c2ccc(OC)cc2)cc1,-6,1,18*,8,-2,21
O=C(Cc1ccccc1Cl)NC1(O)C(=O)c2ccccc2C1=O,-24,4,26*,·,-2,20
CCn1cc(C(=O)NCCc2ccccc2)c(=O)c2cc(S(=O)(=O)N3CCCC3)ccc21,1,4,17*,4,2,7
COC(=O)NCc1ccc(Cl)c(Cl)c1,5,0,2,-2,0,-32
O=C(COC(=O)c1ccc[nH]c1=O)NCCc1ccc(Cl)cc1Cl,4,3,18*,-1,0,-11
COc1cccc(NC(=S)NN=C2CCC(C(C)(C)C)CC2)c1 (stereo not given),-6,0,20*,0,0,15
CCOC(=O)N1[C@@H]2C=C(C)[C@@H]2[C@@H]2[C@@H](C)C(=O)N21,-1,0,18*,2,-2,0
Oc1ccc2ccccc2c1-c1sc(Nc2ccccc2)n[n+]1-c1ccc(F)cc1,-174,2,6,2,3,2
CC(=O)N1CCc2cc(S(=O)(=O)CCC(=O)NCc3ccc4c(c3)OCO4)ccc21,4,4,18*,0,3,-3
CC(C)n1cc(C=NNC(=O)c2cc3c(ccc4ccccc43)o2)c2ccccc21,·,·,·,-26,·,·
Cc1ccc(-n2c(C)cc(/C=C3\NC(=O)NC3=O)c2C)c(C)c1,-1,4,17*,-5,4,7
C#CCOCCOCCOCCNc1nc(N2CCN(C(=O)CCCCCCCCCCNC(=O)[C@H](CCCCN)n3cc(C)nn3)CC2)nc(N2CCN(C(=O)CCCCCCCCCCNC(=O)[C@H](CCCCN)n3cc(CCCC(=O)O)nn3)CC2)n1,114*,2,-1,2,2,26
COc1ccc(CNCCC(c2ccc(OC(C)C)cc2)c2ccccc2OC)cc1 (stereo not given),31,2,0,4,13,-7
Cc1ccc(-n2nc(C)c(C=NNC(=O)c3cccnc3)c2Cl)cc1,·,·,·,-1,·,·
Cc1ccc([N+](=O)[O-])cc1N1C(=O)CSC1=NNC(=O)c1cccnc1,·,·,·,1,·,·
Cc1ccccc1COc1ccc(/C(O)=C2/C(=O)C(=O)N(CCCn3ccnc3)C2c2ccco2)cc1 (stereo not given),0,3,-2,7,18*,14
COC(=O)/C=C1\S/C(=N\N=CCC(=O)OC)NC1=O,·,·,·,14,·,·
Cc1cc(-c2csc(NC(=O)c3ccc(=O)n(C)n3)n2)c(C)n1CC1CCCO1 (stereo not given),-15,4,-1,4,16*,20
Nc1ccc(Nc2nc(-c3ccncc3)cs2)cc1,2,1,-6,3,5,44*
CN(C)/C=C/C(=O)c1ccc(-n2cccc2)cc1,-11,0,-2,22*,-2,12
SMILES,UBC13 polyUb,PP5 inh,CTSL1 counter,UCH37 inh,PP1 inh,PREPL inh
O=C(ON=Cc1ccc2c(c1)OCO2)c1ccc([N+](=O)[O-])cc1,·,·,·,2,·,·
Cc1c(C=NNC(=O)c2cccs2)c2ccccc2n1Cc1ccccc1Cl,·,·,·,-147,·,·
C=CCN1C(=O)/C(=C/c2ccc(OC(C)=O)c(OCC)c2[N+](=O)[O-])SC1=S,·,·,·,42*,·,·
COc1cc(C=NNC(=O)CCc2c(C)n[nH]c2C)cc(OC)c1OC,·,·,·,-1,·,·
O=c1c2ccccc2nc(SCc2ccc([N+](=O)[O-])cc2)n1-c1ccccc1,-15,0,0,2,5,7
C[C@H](NC(=O)C1CC(=O)N(c2ccc3c(c2)OCCO3)C1)C(=O)NCc1ccco1 (stereo not given in full),-6,0,1,3,0,-2
Cc1nn(-c2ccccc2)c(N2CCCC2)c1/C=C1\N=C(c2ccc(F)cc2)OC1=O,-41,2,70*,7,-1,3
Cc1sc(NC(=O)c2sc3nc4c(C)cccc4cc3c2N)c(C#N)c1C,-19,0,5,·,17*,6
Cc1ccc(-c2c3c(nc4sc(C(N)=O)c(N)c24)CCCC3)o1,-9,4,38*,4,-2,21
